Paper PMC12166256 (Clinical Pharmacology and Therapeutics, 2025)

Experiment: Food effect study: safety and tolerability
Format: in vivo, human
In short: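 Healthy males aged 18–55 with BMI 18–30 kg/m² were followed through dosing and a 6–8-day follow-up. Checks: physical examination, clinical laboratory tests, vital signs and 12-lead ECG, with adverse events coded in MedDRA. Events of special interest: ALT ≥2×ULN, QTcF ≥500 ms, Grade ≥2 photosensitivity, symptomatic overdose. Treatment-emergent events were summarised descriptively by organ class, preferred term and dose level for all exposed participants.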

## CN1C(=O)c2cccc(OC(F)F)c2[C@H]2C[C@@H]1c1nc3ccc(-c4cnc(C5(N)CCC5)nc4)cc3n12 [Balinatunfib]
200 mg fasted, N = 8
  Any event TEAE, participants: 5 (62.5) n (%)
  Blood and lymphatic system disorders TEAE, events: 1
  Blood and lymphatic system disorders TEAE, participants: 1 (12.5) n (%)
  Blood pressure orthostatic decreased TEAE, events: 1
  Blood pressure orthostatic decreased TEAE, participants: 1 (12.5) n (%)
  Diarrhea TEAE, events: 1
  Diarrhea TEAE, participants: 1 (12.5) n (%)
  Dry skin TEAE, events: 1
  Dry skin TEAE, participants: 1 (12.5) n (%)
  Fatigue TEAE, events: 0
  Fatigue TEAE, participants: 0 n (%)
  Flatulence TEAE, events: 1
  Flatulence TEAE, participants: 1 (12.5) n (%)
  Gastrointestinal disorders TEAE, events: 2
  Gastrointestinal disorders TEAE, participants: 2 (25.0) n (%)
  General disorders and administration site conditions TEAE, events: 0
  General disorders and administration site conditions TEAE, participants: 0 n (%)
  Headache TEAE, events: 1
  Headache TEAE, participants: 1 (12.5) n (%)
  Investigations TEAE, events: 1
  Investigations TEAE, participants: 1 (12.5) n (%)
  Loss of consciousness TEAE, events: 1
  Loss of consciousness TEAE, participants: 1 (12.5) n (%)
  Muscle tightness TEAE, events: 0
  Muscle tightness TEAE, participants: 0 n (%)
  Musculoskeletal and connective tissue disorders TEAE, events: 0
  Musculoskeletal and connective tissue disorders TEAE, participants: 0 n (%)
  Nervous system disorders TEAE, events: 2
  Nervous system disorders TEAE, participants: 2 (25.0) n (%)
  Neutropenia TEAE, events: 1
  Neutropenia TEAE, participants: 1 (12.5) n (%)
  Skin and subcutaneous tissue disorders TEAE, events: 1
  Skin and subcutaneous tissue disorders TEAE, participants: 1 (12.5) n (%)
  Tendonitis TEAE, events: 0
  Tendonitis TEAE, participants: 0 n (%)
200 mg fasted, Period 1, normal range 1.46–5.85
  neutrophil count in the participant with Grade 2 neutropenia: 1.42e+09 L⁻¹
200 mg fed (four of six)
  participants with at least one TEAE: 66.7%
200 mg fed, N = 6
  Any event TEAE, events: 6
  Any event TEAE, participants: 4 (66.7) n (%)
  Blood and lymphatic system disorders TEAE, events: 0
  Blood and lymphatic system disorders TEAE, participants: 0 n (%)
  Blood pressure orthostatic decreased TEAE, events: 1
  Blood pressure orthostatic decreased TEAE, participants: 1 (16.7) n (%)
  Diarrhea TEAE, events: 1
  Diarrhea TEAE, participants: 1 (16.7) n (%)
  Dry skin TEAE, events: 0
  Dry skin TEAE, participants: 0 n (%)
  Fatigue TEAE, events: 1
  Fatigue TEAE, participants: 1 (16.7) n (%)
  Flatulence TEAE, events: 0
  Flatulence TEAE, participants: 0 n (%)
  Gastrointestinal disorders TEAE, events: 1
  Gastrointestinal disorders TEAE, participants: 1 (16.7) n (%)
  General disorders and administration site conditions TEAE, events: 1
  General disorders and administration site conditions TEAE, participants: 1 (16.7) n (%)
  Headache TEAE, events: 1
  Headache TEAE, participants: 1 (16.7) n (%)
  Investigations TEAE, events: 1
  Investigations TEAE, participants: 1 (16.7) n (%)
  Loss of consciousness TEAE, events: 0
  Loss of consciousness TEAE, participants: 0 n (%)
  Muscle tightness TEAE, events: 1
  Muscle tightness TEAE, participants: 1 (16.7) n (%)
  Musculoskeletal and connective tissue disorders TEAE, events: 2
  Musculoskeletal and connective tissue disorders TEAE, participants: 2 (33.3) n (%)
  Nervous system disorders TEAE, events: 1
  Nervous system disorders TEAE, participants: 1 (16.7) n (%)
  Neutropenia TEAE, events: 0
  Neutropenia TEAE, participants: 0 n (%)
  Skin and subcutaneous tissue disorders TEAE, events: 0
  Skin and subcutaneous tissue disorders TEAE, participants: 0 n (%)
  Tendonitis TEAE, events: 1
  Tendonitis TEAE, participants: 1 (16.7) n (%)
Food effect study
  Grade ≥ 3 TEAE, treatment-emergent SAEs, AESIs: No participants
